Screening results deposited in PubChem by The Scripps Research Institute Molecular Screening Center.
Compounds with a hit are over-represented: about 2.8% of the library has one in this group of screens.
HTRA1 inhibitor – inhibitors of human serine peptidase HTRA1 | 0.5% of 340,000 active | recombinant HTRA1, FP-rhodamine activity-based probe, fluorescence polarization | inhibition, % at 5.96 µM | AID 504803; in the data active means inhibition above about 36%;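 further: 0% = enzyme with DMSO and 100% = wells lacking enzyme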
PAFAH1B3 inh – PAFAH1B3 (human) inhibition; Q15102; recombinant PAFAH1B3, FP-rhodamine probe, fluorescence polarization; 0.28% of 340,000 active; inhibition, % at 3.39 µM;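 active means inhibition above the screen-wide average of all tested compounds plus 3 SD, cut at about 25% in these data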;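 further: 0% = enzyme with DMSO only and 100% = wells lacking PAFAH1B3 protein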
PAFAH2 FP inh – inhibitors of human PAFAH2 | Q99487 | AID 492956 | 0.99% of 340,000 active | inhibition, % at 3.39 µM | recombinant PAFAH2, FP-rhodamine activity probe, fluorescence polarization;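 active means inhibition above the mean over all tested compounds plus 3 SD, cut at about 30% in these data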;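 further: inhibitors block probe labeling of enzyme so polarization drops; 0% = enzyme with DMSO and 100% = wells lacking PAFAH2 protein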
mABHD4 FP – inhibitors of mouse ABHD4. 0.54% of 370,000 active. purified mABHD4, FP-Rh probe fluorescence polarization. Q8VD66. inhibition, % at 8.92 µM;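 active means inhibition exceeding the mean over every tested compound plus 3 SD, cut at about 30% in these data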;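 further: 0% = plate median of compound wells and 100% = S159A mutant with DMSO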
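Test system: mouse ABHD4 enzyme, wild type. Reagent: FP-Rh fluorescent activity-based probe, added after compound pre-incubation. Timing: pre-incubation 45 min, probe exposure 60 min, at 25 °C. Technique: FP readout, ex 525 nm / em 598 nm. Benchmarks: high control S159A mutant with DMSO, low control median of compound wells.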
pPAFAH FP inh – inhibitors of human plasma PAF acetylhydrolase (pPAFAH). 1.5% of 330,000 active. inhibition, % at 3.39 µM. recombinant pPAFAH, FP-rhodamine probe fluorescence polarization;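 active means inhibition above the mean inhibition across the screen plus 3 SD, cut at about 25% in these data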;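 further: inhibitors block binding of the rhodamine activity-based probe so polarization drops; 0% = enzyme with DMSO and 100% = wells lacking pPAFAH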
Target sequence (Q13093 whole entry, looked up): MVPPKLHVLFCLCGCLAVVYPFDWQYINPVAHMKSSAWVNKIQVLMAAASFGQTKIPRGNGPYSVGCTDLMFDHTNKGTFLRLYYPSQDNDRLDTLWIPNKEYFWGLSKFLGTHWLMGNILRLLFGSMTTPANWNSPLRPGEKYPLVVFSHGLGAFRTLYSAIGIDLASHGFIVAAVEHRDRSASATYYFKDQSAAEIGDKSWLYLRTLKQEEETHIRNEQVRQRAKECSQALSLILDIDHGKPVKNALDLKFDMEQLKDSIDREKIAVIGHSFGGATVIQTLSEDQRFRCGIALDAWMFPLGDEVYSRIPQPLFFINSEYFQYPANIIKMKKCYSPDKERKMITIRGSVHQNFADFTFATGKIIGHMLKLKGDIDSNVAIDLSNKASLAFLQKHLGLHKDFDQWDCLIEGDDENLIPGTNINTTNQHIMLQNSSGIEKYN
PAFAH1B2 FP inh – PAFAH1B2 (human) inhibition; inhibition, % at 3.39 µM; recombinant PAFAH1B2, FP-rhodamine activity probe, fluorescence polarization; 1.2% of 340,000 active; AID 492953;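 active means inhibition above the mean of all tested compounds plus 3 SD, cut at about 24% in these data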;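 further: 0% = enzyme with DMSO and 100% = wells lacking PAFAH1B2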
Target sequence (P68402 whole entry, looked up): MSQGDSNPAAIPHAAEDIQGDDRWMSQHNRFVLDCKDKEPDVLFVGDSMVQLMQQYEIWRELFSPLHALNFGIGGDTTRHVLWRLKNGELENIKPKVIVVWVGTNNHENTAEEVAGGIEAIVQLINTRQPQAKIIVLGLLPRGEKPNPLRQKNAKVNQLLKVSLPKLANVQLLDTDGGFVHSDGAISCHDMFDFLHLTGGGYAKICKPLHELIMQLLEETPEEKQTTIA
ABHD4 confirm – ABHD4 (mouse) inhibition, FP confirmation | shares compounds with mABHD4 FP | purified mABHD4, FP-Rh probe fluorescence polarization | inhibition, % at 8.92 µM | 55% of 1,800 active | AID 720658;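 active means mean inhibition across replicates above the hit cutoff set in the primary screen, cut at about 30% in these data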;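 further: 0% = wild-type ABHD4 with DMSO and 100% = catalytically dead S159A mutant with DMSO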
Numbers without * were called inactive; · = no result given.

SMILES	HTRA1 inhibitor	PAFAH1B3 inh	PAFAH2 FP inh	mABHD4 FP	pPAFAH FP inh	PAFAH1B2 FP inh	ABHD4 confirm
COCCCNc1nc2ccccc2nc1NS(=O)(=O)c1cccc(Cl)c1	0.8	7.8	7.3	5.5	11.2	6.4	·
C=CCOc1ccc(C=NNc2ccc(S(=O)(=O)Nc3ccccc3C(=O)O)cc2[N+](=O)[O-])cc1OC	26.4	15.1	13.2	50.1*	36.8*	9.8	59.1*
CCCCN1CN2Cc3ccc(C)cc3C2CS1(=O)=O (stereo unspecified)	·	·	·	-1.0	·	·	·
O=C1N=c2ccccc2=C1c1sc(=S)n(-c2ccc(O)cc2)c1O	8.0	3.0	1.1	38.1*	4.3	4.6	25.2
C/C=C/C(=O)N1CCc2cc(S(=O)(=O)N(C)Cc3ccco3)ccc21	·	·	·	1.7	·	·	·
CC(C)C1Nc2c(O)cc(Cl)c([N+](=O)[O-])c2C2C=CCC21 (stereo unspecified)	32.5	-3.1	19.0	58.1*	·	42.4*	35.5*
CCOC(=O)C(CNc1ccc(O)cc1)NC(=O)c1ccccc1 (stereo unspecified)	·	·	·	83.5*	·	·	22.5
O=C(CSC1=NNC(c2ccccn2)S1)Nc1ccc(C(F)(F)F)cc1 (stereo unspecified)	19.6	17.2	10.5	38.9*	12.9	5.7	-9.2
N#C/C(=C/C1=C(N2CCOCC2)C(=C/c2ccc(Cl)cc2Cl)/CC1)C(=O)Nc1ccccc1F	-5.4	-19.5	-20.5	40.0*	·	-12.0	-19.0
Cc1ccccc1N(C)C(=O)C1CCCN1S(=O)(=O)c1cccc2cccnc12 (stereo unspecified)	·	·	·	2.1	·	·	·
O=C(O)c1cc(NN=Nc2cccc(S(=O)(=O)O)c2)cc([N+](=O)[O-])c1	2.7	8.4	6.3	38.8*	10.3	3.0	35.5*
F[B-](F)(F)c1cnc2ccccc2c1	7.4	7.8	-1.5	31.1*	·	4.9	23.0
CC(C)[C@H](NC(=O)OC(C)(C)C)c1nnc(S(=O)(=O)Cc2c(F)cccc2Cl)o1	4.3	3.1	5.5	31.3*	-4.3	5.5	25.2
O=C(NCCc1ccccc1)OCc1cn(Cc2ccc(F)c(F)c2)nn1	·	·	·	3.6	·	·	·
CCCC(=O)N1CCC(C(=O)NC2CCCc3ccccc32)CC1 (stereo unspecified)	·	·	·	-5.5	·	·	·
CC1(C)CC2CC(C)(CN2C(=O)COC(=O)c2cc(Cl)cc(Cl)c2N)C1 (stereo unspecified)	-6.8	10.4	-4.2	1.7	-2.6	9.1	·
CC1(C)CC(=O)C2=C(C1)NC1=C(C(=O)c3ccccc31)C2c1cc([N+](=O)[O-])ccc1O (stereo unspecified)	32.0	5.6	9.1	48.9*	18.1	3.8	65.8*
COC(=O)[C@]12C[C@H](CC(=O)NCCc3ccccc3OC)C(=O)N(Cc3cccc4ccccc34)C1=C[C@H](C(C)C)O[C@@H]2C1CC1	·	·	·	-16.0	·	·	·
O=C(O)CC/C(=C\c1ccc(N2CCCC2)c([N+](=O)[O-])c1)c1nc2ccccc2s1	10.4	8.9	17.1	45.8*	16.4	102.6*	50.5*
COc1cc(NC(=O)COC(=O)/C=C/c2ccc(O)c(OC)c2)cc(OC)c1	-1.5	2.7	28.9	-5.5	0.8	-1.8	·
Clc1ccc(/C=N/c2c(-c3ccco3)nc3ccccn23)cc1	34.4	1.2	5.9	40.9*	21.3	6.1	11.9
CCCCN1C(=O)N2CCc3ccccc3C2CS1(=O)=O (stereo unspecified)	·	·	·	-3.8	·	·	·
COc1cccc(/C=N/NC(=O)CNC(=O)COc2ccccc2)c1O	4.0	10.9	3.0	-0.8	4.1	6.7	·
COC(=O)[C@]12C[C@H](CC(=O)NCC34CC5CC(CC(C5)C3)C4)C(=O)N(Cc3ccco3)C1=C[C@H](COCc1ccccc1)O[C@@H]2C	·	·	·	7.5	·	·	·
Oc1ccc(/C=N/NC(=S)Nc2cccnc2)c(O)c1O	36.1	17.2	21.6	41.1*	·	9.2	68.0*
SMILES	HTRA1 inhibitor	PAFAH1B3 inh	PAFAH2 FP inh	mABHD4 FP	pPAFAH FP inh	PAFAH1B2 FP inh	ABHD4 confirm
COc1ccccc1-n1c(=O)c2c3c(sc2n2c(=S)[nH]nc12)CCC3	-3.2	-0.1	13.7	33.6*	2.2	2.8	29.3
O=C1N(CCCO)CCC12CCC(c1ccccc1)CC2 (stereo unspecified)	·	·	·	-1.4	·	·	·
Cc1cc2ccccc2n1CCNC(=O)Cc1cccc2ccccc12	36.1	-2.8	1.3	45.8*	-0.9	1.7	-18.5
CC(=O)Oc1cc(C)c(Cl)c2c(OC(C)=O)cc(C(C)=O)c(O)c12	·	·	·	68.2*	·	·	39.4*
COC(=O)[C@]12C[C@H](CC(=O)NCc3ccc(OC)c(OC)c3)C(=O)N(Cc3cccc4ccccc34)C1=C[C@H](C1CCCC1)O[C@@H]2C	·	·	·	-19.5	·	·	·
Cc1cc(C)c(OCC(=O)OCC(=O)NC2CCCCCCC2)c(C)c1	1.0	-3.0	-3.7	-0.4	17.5	-3.9	·
COc1ccc2c(CCN3C(=O)c4ccccc4C3=O)c(-c3c(CCN4C(=O)c5ccccc5C4=O)c4ccccc4n3C(=O)OC(C)(C)C)[nH]c2c1	·	·	·	-9.2	·	·	·
COc1cc(CC(=O)Nc2ccc(Cl)c(C(F)(F)F)c2)cc(OC)c1OC	-12.2	8.8	-4.4	-5.7	0.7	-1.7	·
COC(=O)c1cc(-c2cc(Cl)ccc2OC)c(=O)n2c1CCC2	·	·	·	2.5	·	·	·
O=C1C(=Cc2ccco2)C(=O)c2ccccc21	25.4	8.2	6.7	35.0*	28.2*	4.2	27.6
COc1ccc(-c2nnc(SCC(=O)Nc3ccc(S(=O)(=O)Nc4nccs4)cc3)n2-c2ccc(OC)cc2)cc1	·	·	·	-28.4	·	·	·
O=C(CSc1nnc(-c2ccco2)n1-c1ccc(Cl)cc1)Nc1ccccc1-c1ccccc1	·	·	·	-2.3	·	·	·
Cc1ccccc1CN1CCCCC(NC(=O)c2c(F)cccc2F)C1=O (stereo unspecified)	·	·	·	1.8	·	·	·
CCOc1cc2c(c3c1C(c1ccccc1)N(S(=O)(=O)c1ccc(C)cc1)C3)C(=O)C=CC2=O (stereo unspecified)	·	·	·	48.0*	·	·	59.9*
CCSC1=N/C(=C\c2ccc(-c3ccccc3[N+](=O)[O-])o2)C(=O)S1	14.4	3.8	9.8	37.1*	17.9	4.6	16.1
COC(=O)[C@]12C[C@H](CC(=O)NCc3cccs3)C(=O)N(Cc3cccc4ccccc34)C1=C[C@H](COCc1ccccc1)O[C@@H]2C	·	·	·	-13.2	·	·	·
O=C(CCc1ccc(O)c(O)c1)N/N=C/c1cc2c(cc1[N+](=O)[O-])OCO2	34.4	9.2	20.9	30.8*	·	5.7	37.7*
Oc1ccccc1/C=N/c1c(-c2ccco2)nc2ccccn12	29.5	11.1	2.9	52.3*	9.4	6.1	3.6
O=C(O)c1cc(-c2ccc(/C=N/NC(=S)Nc3ccccc3)o2)ccc1Cl	·	·	·	39.2*	22.9	·	50.1*
CCN(CC)C(=O)CSc1nnc(-c2cccs2)o1	·	·	·	8.3	·	·	·
CC(=O)Oc1cccc2c1C(=O)c1c(OC(C)=O)cc(C(=O)O)cc1C2=O	1.9	1.9	3.9	48.0*	2.8	2.5	17.8
COC(=O)c1ccc(OCC(=O)NC2CCCCCC2)cc1	-0.8	4.3	3.4	4.6	-1.1	5.2	·
O=C(COC(=O)c1ccc2ncsc2c1)NCc1cccc(Cl)c1	-20.3	0.0	21.2	-9.5	-1.8	2.3	·
CN(C)c1ccc(NC(=O)Nc2ccc3c(c2)c(=O)n(C)n3Cc2ccc(Cl)cc2)cc1	·	·	·	42.8*	·	·	26.2
